Experimental data taken from ChEMBL document CHEMBL4261575, “Structure-guided approach identifies a novel class of HIV-1 ribonuclease H inhibitors: binding mode insights through magnesium complexation and site-directed mutagenesis studies” (Medchemcomm, 2018).
Active and inactive are the calls of the source. The rule behind the calls is not given here.

Experiments:
[1] = molecular target: Human immunodeficiency virus type 1 reverse transcriptase (Human immunodeficiency virus 1) (UniProt Q72547); test: Inhibition of HIV1 reverse transcriptase RNase H activity using 18-nucleotide 3'-fluorescein-labeled RNA/5'-[…]-labeled DNA hybrid as substrate assessed as remaining activity at 100 uM after 1 hr by fluorescence assay relative to control
How it was run: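 Wild-type RT (20 ng) RNase H reaction in Tris-HCl pH 7.8 buffer with 6 mM MgCl2, 1 mM DTT and 80 mM KCl. Substrate was 0.25 μM fluorescein/dabcyl RNA/DNA hybrid, with compound at 100 μM. Incubation 1 h at 37 °C, EDTA stop, fluorescence at 490/528 nm. Activity is given as percentage of control.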

[2] = molecular target: Human immunodeficiency virus type 1 reverse transcriptase (Human immunodeficiency virus 1, UniProt Q72547); test: Inhibition of HIV1 reverse transcriptase RNase H activity using 18-nucleotide 3'-fluorescein-labeled RNA/5'-[…]-labeled DNA hybrid as substrate after 1 hr by fluorescence assay
How it was run: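 Polymerase-independent RNase H assay with 20 ng wild-type RT in 50 mM Tris-HCl pH 7.8, 6 mM MgCl2, 1 mM DTT and 80 mM KCl. Substrate was 0.25 μM RNA/DNA hybrid with a fluorescein-labelled RNA and a dabcyl-labelled DNA. Inhibitor was diluted in water over increasing concentrations. Incubation 1 h at 37 °C, stopped with EDTA, read at 490/528 nm. IC50 was averaged over three independent experiments.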

[3] = system: Human immunodeficiency virus 1; test: Antiviral activity against HIV1 assessed as inhibition of viral replication at 40 uM by cell-based assay; assay type: functional, organism-based
[4] = Selectivity ratio of IC50 for HIV1 group M subtype B reverse transcriptase p66 R448A mutant RNase H activity to IC50 for HIV1 reverse transcriptase RNase H activity
[5] = Selectivity ratio of IC50 for HIV1 group M subtype B reverse transcriptase p66 R557A mutant RNase H activity to IC50 for HIV1 reverse transcriptase RNase H activity
[6] = Selectivity ratio of IC50 for HIV1 group M subtype B reverse transcriptase p66 A502F mutant RNase H activity to IC50 for HIV1 reverse transcriptase RNase H activity
[7] = Selectivity ratio of IC50 for HIV1 group M subtype B reverse transcriptase p66 N474A mutant RNase H activity to IC50 for HIV1 reverse transcriptase RNase H activity
[8] = molecular target: Human immunodeficiency virus type 1 reverse transcriptase (Human immunodeficiency virus 1, UniProt Q72547, N474A); test: Inhibition of HIV1 group M subtype B reverse transcriptase p66 N474A mutant RNase H activity using 18-nucleotide 3'-fluorescein-labeled RNA/5'-[…]-labeled DNA hybrid as substrate after 1 hr by fluorescence assay; design: species or system HIV-1 group M
How it was run: (§1)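 Mutations were introduced into the p66 subunit of subtype B RT. Enzyme amounts were set within the linear range: R448A 37.5 ng, N474A 62.5 ng, A502F 100 ng, R557A 75 ng. Buffer was 50 mM Tris-HCl pH 7.8, 6 mM MgCl2, 1 mM DTT, 80 mM KCl, with 0.25 μM fluorescein/dabcyl hybrid and water-diluted inhibitor. Incubation 1 h at 37 °C, EDTA stop, read at 490/528 nm.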

[9] = Binding affinity to Mg2+ at 3 x 10^-5 M to 8 x 10^-5 M by UV-Vis spectrophotometric method
How it was run: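 UV-vis spectrophotometric titration of the compound in absolute ethanol with MgCl2, read in a quartz cuvette with a 1 cm path. MgCl2 was diluted in absolute ethanol to 13 stock solutions spanning 4 10–5 to 0.2 M (stock concentrations). Spectra were recorded across increasing Mg2+ levels, and isosbestic points were used to judge complexation equilibria. Each experiment was done in triplicate.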

[10] = molecular target: Human immunodeficiency virus type 1 reverse transcriptase (Human immunodeficiency virus 1, UniProt Q72547, R448A); test: Inhibition of HIV1 group M subtype B reverse transcriptase p66 R448A mutant RNase H activity using 18-nucleotide 3'-fluorescein-labeled RNA/5'-[…]-labeled DNA hybrid as substrate after 1 hr by fluorescence assay; design: species or system HIV-1 group M; how it was run: as §1
[11] = (§2) Binding affinity to Mg2+ assessed as hyperchromic effect at 3 x 10^-5 M to 8 x 10^-5 M by UV-Vis spectrophotometric method
How it was run: (§3)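 UV-vis titration with MgCl2 in a 1 cm quartz cuvette. MgCl2 was diluted in absolute ethanol to 13 stock solutions spanning 4 10–5 to 0.2 M. Spectra were followed for absorbance changes and isosbestic points. Each experiment was done in triplicate.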

[12] = as §2; how it was run: as §3; remark: listed apart in the source
[13] = molecular target: Human immunodeficiency virus type 1 reverse transcriptase (Human immunodeficiency virus 1, UniProt Q72547, R557A); test: Inhibition of HIV1 group M subtype B reverse transcriptase p66 R557A mutant RNase H activity using 18-nucleotide 3'-fluorescein-labeled RNA/5'-[…]-labeled DNA hybrid as substrate after 1 hr by fluorescence assay; design: species or system HIV-1 group M; how it was run: as §1
[14] = molecular target: Human immunodeficiency virus type 1 reverse transcriptase (Human immunodeficiency virus 1, UniProt Q72547, A502F); test: Inhibition of HIV1 group M subtype B reverse transcriptase p66 A502F mutant RNase H activity using 18-nucleotide 3'-fluorescein-labeled RNA/5'-[…]-labeled DNA hybrid as substrate after 1 hr by fluorescence assay; design: species or system HIV-1 group M; how it was run: as §1

| SMILES | Activity [1] [%] | IC50 [2] [µM] | also measured |
| --- | --- | --- | --- |
| CC(=O)c1cc2c(cc1NC(=O)CCC(=O)O)OCO2 | 89.5 | > 100 |  |
| CCOc1cccc(/C=C2\SC(=O)NC2=O)c1O | 60 | > 100 |  |
| CCOc1cc(/C=C2\SC(=S)N(c3ccccc3)C2=O)cc([N+](=O)[O-])c1O |  | 12.8 | inhibition [3]: inactive; Ratio IC50 [4]: 0.9; Ratio IC50 [5]: 1.5; Ratio IC50 [6]: 2.1; Ratio IC50 [7]: 11.4; IC50 [8]: 146 µM; Activity [9]: Active; IC50 [10]: 11.3 µM; Activity [11]: Active; Activity [12]: Active; IC50 [13]: 18.6 µM; IC50 [14]: 26.3 µM |
| COc1cc(NC(=O)C2CC(=O)N=C(N)S2)cc(OC)c1 (configuration not stated) | 74.5 | > 100 |  |
| CC(C)c1ccc(O)c(=O)c(O)c1 [BETA-THUJAPLICINOL] |  |  | Ratio IC50 [4]: 0.7; Ratio IC50 [5]: 1.05; Ratio IC50 [6]: 0.85; Ratio IC50 [7]: 0.5; IC50 [8]: 0.1 µM; IC50 [10]: 0.14 µM; IC50 [13]: 0.21 µM; IC50 [14]: 0.17 µM |
| CSCCC(NS(=O)(=O)c1ccc2c(c1)NC(=O)C(C)O2)C(=O)O (configuration not stated) | 80.2 | > 100 |  |
| O=C(O)C1Sc2[nH]c(=O)sc2C2c3ccccc3OC(=O)C12 (configuration not stated) | 80 | > 100 |  |
| O=C(CSc1nc2ccccc2o1)Nc1ncn[nH]1 | 82.7 | > 100 |  |
| CC(Oc1ccc(C(C)(C)C)cc1)C(=O)NN (configuration not stated) | 70.4 | > 100 |  |
| CCOC(=O)C12CC(OC3CCCCC3)C1(c1ccccc1)NC(=O)C2=O (configuration not stated) | 80.4 | > 100 |  |
| CCCc1cc2c(cc1/C=C1\NC(=O)NC1=O)OCO2 |  | 91.6 |  |
| CCc1nnc(NC(=O)C(=O)NCCOC(=O)c2ccccc2)s1 | 77.9 | > 100 |  |
| CCOc1ccc(/C=C2\SC(=O)NC2=O)cc1OCc1ccc(Cl)c(Cl)c1 |  | 5.17 | inhibition [3]: inactive; Ratio IC50 [4]: 1.4; Ratio IC50 [5]: 2.5; Ratio IC50 [6]: 5.3; Ratio IC50 [7]: > 59; IC50 [8]: > 300 µM; Activity [9]: inactive; IC50 [10]: 7.01 µM; IC50 [13]: 12.5 µM; IC50 [14]: 26.7 µM |
| NC(=O)N(CCC(=O)O)c1ccc(Br)cc1 | 84.5 | > 100 |  |
| Cc1ccc(C2NC(=O)C(O)=C2C(=O)c2cccs2)cc1 (configuration not stated) | 81.8 | > 100 |  |
| COC(=O)c1c(-c2cccs2)csc1NC(=O)C1CC=CCC1C(=O)O (configuration not stated) | 93 | > 100 |  |
| O=C(O)COc1ccc(/C=C2\NC(=O)NC2=O)cc1I | 67.5 | > 100 |  |
| COc1ccccc1/C=C/CN1CCNC(=O)C1CC(=O)O (configuration not stated) | 83.7 | > 100 |  |
| CCN1C(=O)/C(=C/c2ccc(O)c([N+](=O)[O-])c2)SC1=S | 65.5 | > 100 |  |
| O=C1NC(=O)/C(=C/c2ccc(Cl)c(Cl)c2)S1 | 80.5 | > 100 |  |
| Cc1cc(/C=C2\NC(=O)NC2=O)c(C)n1-c1ccc(OCc2ccc(Cl)cc2Cl)cc1 |  | 8.73 | Activity [9]: inactive |
| CC1=C(C(=O)O)N2C(=O)C(NC(=O)c3ccn(C)n3)C2SC1 (configuration not stated) | 80 | > 100 |  |
| NNC(=O)C12CC3CC(C1)CC(n1cnc(Cl)n1)(C3)C2 | 73.4 | > 100 |  |

| SMILES | Activity [1] [%] | IC50 [2] [µM] | also measured |
| --- | --- | --- | --- |
| Cc1cc(/C=C2\SC(=N)NC2=O)c(C)n1-c1ccc(Cl)cc1 |  | 16.1 | Activity [9]: inactive |
| Cc1cc(/C=C2\SC(N)=NC2=O)c(C)n1-c1ccc(F)cc1 |  | 12.3 | Activity [9]: inactive |
| C[S+]([O-])CCC(NS(=O)(=O)c1ccccc1)C(=O)O (configuration not stated) | 86 | > 100 |  |
| Cc1nc(N)sc1C(=O)N/N=C\c1ccc(O)c([N+](=O)[O-])c1 | 55 | > 100 |  |
| COc1cc(/C=N/NC(=O)COc2cccc(C)c2)c(O)c([N+](=O)[O-])c1 | 59.4 | > 100 |  |
| CCOc1ccc(/C=C2\NC(=O)NC2=O)c(Cl)c1OC |  | 84.2 |  |
| CCC(C)Oc1ccc(/C=C2\NC(=O)NC2=O)cc1 (configuration not stated) |  | 52.8 |  |
| COc1ccccc1NC(=O)C1CCCCC1(C)C(=O)O (configuration not stated) |  | 61.2 |  |
| O=C(N/N=C\c1cc([N+](=O)[O-])c(O)cc1O)c1ccccc1O |  | 49.9 |  |
| COc1cc(N2CCCC2)c(OC)cc1/C=C1/NC(=O)NC1=O |  | 9.35 | inhibition [3]: inactive; Ratio IC50 [4]: 1.2; Ratio IC50 [5]: 2.2; Ratio IC50 [6]: 3.5; Ratio IC50 [7]: > 32; IC50 [8]: > 300 µM; Activity [9]: Active; IC50 [10]: 11 µM; IC50 [13]: 20.5 µM; IC50 [14]: 32.5 µM |
| CCCCC(CC)CN1C(=O)C(O)=C(C(C)=O)C1c1ccco1 (configuration not stated) | 77.5 | > 100 |  |
| CCCOC(=O)CNc1n[nH]c(=O)[nH]c1=O | 89.1 | > 100 |  |
| NNC(=O)c1cccc(Cn2cc(Br)c([N+](=O)[O-])n2)c1 | 94.6 | > 100 |  |
| CCOc1cc(/C=C2\NC(=O)NC2=O)c(Cl)cc1OC | 70 | > 100 |  |
| Cc1ccc(C2CC2C(=O)NN)cc1 (configuration not stated) | 83.5 | > 100 |  |
| O=C(OCCOCn1cc(Br)c(=O)[nH]c1=O)c1ccccc1 | 69.1 | > 100 |  |
| COc1cccc(/C=C2\NC(=O)NC2=O)c1-c1ccc(OC(=O)Nc2ccccc2)cc1 |  | 28.1 |  |
| Cc1cccc(OCC(=O)NC(Cc2ccccc2)C(=O)O)c1 (configuration not stated) | 87.2 | > 100 |  |
| O=C1Nc2ccccc2/C1=N\NC(=O)c1ccc(O)cc1O |  | 36.4 |  |
| Cc1cc(/C=C2\NC(=O)NC2=O)cc(C)c1OCc1cccc([N+](=O)[O-])c1 |  | 17.8 |  |
| O=C(O)CCCC(=O)NC1CCCCCCC1 | 76.3 | > 100 |  |
| O=C(O)CC1CSc2ccccc2NC1=O (configuration not stated) | 76.5 | > 100 |  |
